Measurements published in ChEMBL document CHEMBL4304743, “Discovery of ( E)- N1-(3-Fluorophenyl)- N3-(3-(2-(pyridin-2-yl)vinyl)-1 H-indazol-6-yl)malonamide (CHMFL-KIT-033) as a Novel c-KIT T670I Mutant Selective Kinase Inhibitor for Gastrointestinal Stromal Tumors (GISTs)” (J Med Chem, 2019).

Tests used:
[1] = Antiproliferative activity in mouse BAF3 cells after 72 hrs by CCK8 assay; format: cell-based
Outline: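 IL-3-independent BaF3 cells carrying tel-c-KIT constructs, grown in RPMI 1640 with 10% FBS. Cells at 1.5-5 × 10^4 cells/mL mixed directly with serial compound dilutions, 72 h at 37 °C, 5% CO2. CCK-8 read-out at 450 nm, normalized to DMSO; GI50 by curve fitting.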

[2] = molecular target: Mast/stem cell growth factor receptor Kit (Homo sapiens, UniProt P10721); assay: Inhibition of wild type TEL fused c-KIT (unknown origin) transfected in mouse BAF3 cells assessed as growth inhibition after 72 hrs by CCK8 assay; format: cell-based; settings: baf3, 72 h
Outline: (§1)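 IL-3 independent BaF3 cells stably expressing tel-c-KIT wt or tel-c-KIT T670I, grown in RPMI 1640 with 10% FBS, 2% L-glutamine, 37 °C, 5% CO2. Suspension cells at 1.5 to 5 × 10^4 cells/mL mixed with serial compound dilutions and incubated 72 h. Viability read by CCK-8 absorbance at 450 nm, normalized to DMSO; GI50 from curve fit. Selectivity is wt GI50 over T670I GI50.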

[3] = test system: Mast/stem cell growth factor receptor Kit (Homo sapiens), P10721 [T670I]; assay: Inhibition of TEL fused c-KIT T670I mutant (unknown origin) transfected in mouse BAF3 cells assessed as growth inhibition after 72 hrs by CCK8 assay; format: cell-based
Outline: (§2)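 Tel-c-KIT-transformed BaF3 lines (IL-3 independent) kept in RPMI 1640 with 10% FBS, 2% L-glutamine and pen/strep. Cells at 1.5 to 5 × 10^4 cells/mL mixed with graded compound and incubated 72 h at 37 °C, 5% CO2. Viability by CCK-8 absorbance at 450 nm, normalized to DMSO. GI50 from dose–response fit.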

[4] = Selectivity ratio, ratio of inhibition of wild type TEL fused c-KIT (unknown origin) transfected in mouse BAF3 cells assessed as growth inhibition to inhibition of TEL fused c-KIT T670I mutant (unknown origin) transfected in mouse BAF3 cells assessed as growth inhibition; design: species or system Homo sapiens; outline: as §1
[5] = test system: Mast/stem cell growth factor receptor Kit (Homo sapiens), P10721 [V559D]; assay: Inhibition of TEL fused c-KIT V559D mutant (unknown origin) transfected in mouse BAF3 cells assessed as growth inhibition after 72 hrs by CCK8 assay; format: cell-based; outline: as §2
[6] = test system: Mast/stem cell growth factor receptor Kit (Homo sapiens), P10721 [V559A]; assay: Inhibition of TEL fused c-KIT V559A mutant (unknown origin) transfected in mouse BAF3 cells assessed as growth inhibition after 72 hrs by CCK8 assay; format: cell-based; outline: as §2
[7] = test system: Mast/stem cell growth factor receptor Kit (Homo sapiens), P10721 [V559G]; assay: Inhibition of TEL fused c-KIT V559G mutant (unknown origin) transfected in mouse BAF3 cells assessed as growth inhibition after 72 hrs by CCK8 assay; format: cell-based; outline: as §2
[8] = test system: Mast/stem cell growth factor receptor Kit (Homo sapiens), P10721 [L576P]; assay: Inhibition of TEL fused c-KIT L576P mutant (unknown origin) transfected in mouse BAF3 cells assessed as growth inhibition after 72 hrs by CCK8 assay; format: cell-based; outline: as §2
[9] = test system: Mast/stem cell growth factor receptor Kit (Homo sapiens), P10721 [V559D,V654A]; assay: Inhibition of TEL fused c-KIT V654A/V559D double mutant (unknown origin) transfected in mouse BAF3 cells assessed as growth inhibition after 72 hrs by CCK8 assay; format: cell-based; outline: as §2
[10] = test system: Mast/stem cell growth factor receptor Kit (Homo sapiens), P10721 [V654A]; assay: Inhibition of TEL fused c-KIT V654A mutant (unknown origin) transfected in mouse BAF3 cells assessed as growth inhibition after 72 hrs by CCK8 assay; format: cell-based; outline: as §2
[11] = test system: Mast/stem cell growth factor receptor Kit (Homo sapiens), P10721 [V559D,T670I]; assay: Inhibition of TEL fused c-KIT T670I/V559D double mutant (unknown origin) transfected in mouse BAF3 cells assessed as growth inhibition after 72 hrs by CCK8 assay; format: cell-based; outline: as §2
[12] = test system: Mast/stem cell growth factor receptor Kit (Homo sapiens), P10721 [D816V]; assay: Inhibition of TEL fused c-KIT D816V mutant (unknown origin) transfected in mouse BAF3 cells assessed as growth inhibition after 72 hrs by CCK8 assay; format: cell-based; outline: as §2
[13] = test system: Mast/stem cell growth factor receptor Kit (Homo sapiens), P10721 [D816H]; assay: Inhibition of TEL fused c-KIT D816H mutant (unknown origin) transfected in mouse BAF3 cells assessed as growth inhibition after 72 hrs by CCK8 assay; format: cell-based; outline: as §2
[14] = test system: Mast/stem cell growth factor receptor Kit (Homo sapiens), P10721 [D820E]; assay: Inhibition of TEL fused c-KIT D820E mutant (unknown origin) transfected in mouse BAF3 cells assessed as growth inhibition after 72 hrs by CCK8 assay; format: cell-based; outline: as §2
[15] = test system: Mast/stem cell growth factor receptor Kit (Homo sapiens), P10721 [N822K]; assay: Inhibition of TEL fused c-KIT N822K mutant (unknown origin) transfected in mouse BAF3 cells assessed as growth inhibition after 72 hrs by CCK8 assay; format: cell-based; outline: as §2
[16] = test system: Mast/stem cell growth factor receptor Kit (Homo sapiens), P10721 [A829P]; assay: Inhibition of TEL fused c-KIT A829P mutant (unknown origin) transfected in mouse BAF3 cells assessed as growth inhibition after 72 hrs by CCK8 assay; format: cell-based; outline: as §2
Mast/stem cell growth factor receptor Kit (Homo sapiens), P10721 [A829P], sequence (P10721 whole entry A829P, the tested form may be a part): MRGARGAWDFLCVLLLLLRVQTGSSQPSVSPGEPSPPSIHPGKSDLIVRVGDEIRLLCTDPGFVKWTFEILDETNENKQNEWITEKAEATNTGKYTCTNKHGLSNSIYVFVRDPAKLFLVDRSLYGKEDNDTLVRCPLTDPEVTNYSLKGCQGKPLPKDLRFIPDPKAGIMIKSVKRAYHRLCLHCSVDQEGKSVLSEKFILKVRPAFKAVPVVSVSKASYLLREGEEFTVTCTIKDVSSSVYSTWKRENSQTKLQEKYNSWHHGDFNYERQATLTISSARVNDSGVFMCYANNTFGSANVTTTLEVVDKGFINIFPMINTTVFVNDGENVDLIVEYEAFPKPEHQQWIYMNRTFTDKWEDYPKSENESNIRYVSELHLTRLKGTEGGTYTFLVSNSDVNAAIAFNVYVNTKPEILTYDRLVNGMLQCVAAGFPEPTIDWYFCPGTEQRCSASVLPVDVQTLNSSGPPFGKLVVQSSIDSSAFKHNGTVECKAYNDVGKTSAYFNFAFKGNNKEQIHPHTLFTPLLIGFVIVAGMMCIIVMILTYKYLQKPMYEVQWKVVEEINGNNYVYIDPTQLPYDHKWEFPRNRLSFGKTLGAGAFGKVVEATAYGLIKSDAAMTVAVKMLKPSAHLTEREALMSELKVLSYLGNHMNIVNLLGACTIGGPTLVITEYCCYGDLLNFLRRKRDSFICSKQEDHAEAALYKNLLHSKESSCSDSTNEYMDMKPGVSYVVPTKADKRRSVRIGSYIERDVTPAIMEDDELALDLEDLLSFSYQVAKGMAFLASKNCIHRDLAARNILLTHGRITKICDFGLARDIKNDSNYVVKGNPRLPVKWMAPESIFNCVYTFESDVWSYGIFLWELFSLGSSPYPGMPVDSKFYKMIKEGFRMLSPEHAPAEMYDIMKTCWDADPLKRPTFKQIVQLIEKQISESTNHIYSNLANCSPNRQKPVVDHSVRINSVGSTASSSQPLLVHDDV

Mast/stem cell growth factor receptor Kit (Homo sapiens), P10721 [T670I], sequence (P10721 whole entry T670I, the tested form may be a part): as the sequence (P10721 whole entry A829P, the tested form may be a part) above, with T670I, P829A counted along it
Mast/stem cell growth factor receptor Kit, sequence (P10721 whole entry, the tested form may be a part): as the sequence (P10721 whole entry A829P, the tested form may be a part) above, with P829A counted along it
Mast/stem cell growth factor receptor Kit (Homo sapiens), P10721 [V559D,T670I], sequence (P10721 whole entry V559D/T670I, the tested form may be a part): as the sequence (P10721 whole entry A829P, the tested form may be a part) above, with V559D, T670I, P829A counted along it
Mast/stem cell growth factor receptor Kit (Homo sapiens), P10721 [V559D], sequence (P10721 whole entry V559D, the tested form may be a part): as the sequence (P10721 whole entry A829P, the tested form may be a part) above, with V559D, P829A counted along it
Mast/stem cell growth factor receptor Kit (Homo sapiens), P10721 [V654A], sequence (P10721 whole entry V654A, the tested form may be a part): as the sequence (P10721 whole entry A829P, the tested form may be a part) above, with V654A, P829A counted along it
Mast/stem cell growth factor receptor Kit (Homo sapiens), P10721 [N822K], sequence (P10721 whole entry N822K, the tested form may be a part): as the sequence (P10721 whole entry A829P, the tested form may be a part) above, with N822K, P829A counted along it
Mast/stem cell growth factor receptor Kit (Homo sapiens), P10721 [V559G], sequence (P10721 whole entry V559G, the tested form may be a part): as the sequence (P10721 whole entry A829P, the tested form may be a part) above, with V559G, P829A counted along it
Mast/stem cell growth factor receptor Kit (Homo sapiens), P10721 [D816H], sequence (P10721 whole entry D816H, the tested form may be a part): as the sequence (P10721 whole entry A829P, the tested form may be a part) above, with D816H, P829A counted along it
Mast/stem cell growth factor receptor Kit (Homo sapiens), P10721 [V559D,V654A], sequence (P10721 whole entry V559D/V654A, the tested form may be a part): as the sequence (P10721 whole entry A829P, the tested form may be a part) above, with V559D, V654A, P829A counted along it
Mast/stem cell growth factor receptor Kit (Homo sapiens), P10721 [L576P], sequence (P10721 whole entry L576P, the tested form may be a part): as the sequence (P10721 whole entry A829P, the tested form may be a part) above, with L576P, P829A counted along it
Mast/stem cell growth factor receptor Kit (Homo sapiens), P10721 [D816V], sequence (P10721 whole entry D816V, the tested form may be a part): as the sequence (P10721 whole entry A829P, the tested form may be a part) above, with D816V, P829A counted along it
Mast/stem cell growth factor receptor Kit (Homo sapiens), P10721 [V559A], sequence (P10721 whole entry V559A, the tested form may be a part): as the sequence (P10721 whole entry A829P, the tested form may be a part) above, with V559A, P829A counted along it
Mast/stem cell growth factor receptor Kit (Homo sapiens), P10721 [D820E], sequence (P10721 whole entry D820E, the tested form may be a part): as the sequence (P10721 whole entry A829P, the tested form may be a part) above, with D820E, P829A counted along it

Compound: O=C(CC(=O)Nc1ccccc1F)Nc1ccc2c(/C=C/c3ccccn3)n[nH]c2c1
- GI50 at 72 h [1]: 5090 nM
- GI50 [2]: 2160 nM
- GI50 [3]: 312 nM

Compound: O=C(CC(=O)Nc1ccc2c(/C=C/c3ccccn3)n[nH]c2c1)Nc1ccc(F)cc1
- GI50 at 72 h [1]: 5860 nM
- GI50 [2]: 554 nM
- GI50 [3]: 111 nM

Compound: O=C(CC(=O)Nc1ccc2c(-c3cccnc3)n[nH]c2c1)Nc1ccc(Cl)c(C(F)(F)F)c1
- GI50 at 72 h [1]: > 10000 nM
- GI50 [2]: 320 nM
- GI50 [3]: 45 nM
- RatioGI50 [4]: 7 - 15

Compound: Cn1cc(-c2n[nH]c3cc(NC(=O)CC(=O)Nc4ccc(Cl)c(C(F)(F)F)c4)ccc23)cn1
- GI50 at 72 h [1]: > 10000 nM
- GI50 [2]: 350 nM
- GI50 [3]: 23 nM
- RatioGI50 [4]: 7 - 15

Compound: O=C(Cc1ccc(Cl)c(C(F)(F)F)c1)Nc1ccc2c(/C=C/c3ccccn3)n[nH]c2c1
- GI50 at 72 h [1]: 3790 nM
- GI50 [2]: 5500 nM
- GI50 [3]: 3180 nM

Compound: O=C(Nc1ccc(Cl)c(C(F)(F)F)c1)Nc1ccc2c(/C=C/c3ccccn3)n[nH]c2c1
- GI50 at 72 h [1]: 1900 nM
- GI50 [2]: 1600 nM
- GI50 [3]: 1150 nM

Compound: CNC(=O)c1ccccc1Sc1ccc2c(/C=C/c3ccccn3)n[nH]c2c1 [AXITINIB]
- GI50 [2]: 105 nM
- GI50 [3]: 108 nM
- GI50 [5]: 12 nM
- GI50 [6]: 5 nM
- GI50 [7]: 2 nM
- GI50 [8]: 7 nM
- GI50 [9]: 13 nM
- GI50 [10]: 14 nM
- GI50 [11]: 129 nM
- GI50 [12]: 2020 nM
- GI50 [13]: 1820 nM
- GI50 [14]: 156 nM
- GI50 [15]: 1720 nM
- GI50 [16]: 406 nM

Compound: O=C(CC(=O)Nc1ccc2c(/C=C/c3ccccn3)n[nH]c2c1)Nc1ccc(Cl)c(C(F)(F)F)c1
- GI50 at 72 h [1]: 7400 nM
- GI50 [2]: 25 nM
- GI50 [3]: 2 nM
- RatioGI50 [4]: 12

Compound: O=C(CC(=O)Nc1ccc2c(/C=C/c3ccccn3)n[nH]c2c1)Nc1cccc(Cl)c1
- GI50 at 72 h [1]: 3610 nM
- GI50 [2]: 923 nM
- GI50 [3]: 111 nM

Compound: CN1CCN(Cc2ccc(-c3n[nH]c4cc(NC(=O)CC(=O)Nc5ccc(Cl)c(C(F)(F)F)c5)ccc34)cc2)CC1
- GI50 at 72 h [1]: 911 nM
- GI50 [2]: 19 nM
- GI50 [3]: 12 nM

Compound: O=C(CC(=O)Nc1cc(F)ccc1F)Nc1ccc2c(/C=C/c3ccccn3)n[nH]c2c1
- GI50 at 72 h [1]: 5080 nM
- GI50 [2]: 3460 nM
- GI50 [3]: 847 nM

Compound: O=C(CC(=O)Nc1ccc2c(/C=C/c3ccccn3)n[nH]c2c1)Nc1cccc(C(F)(F)F)c1
- GI50 at 72 h [1]: > 10000 nM
- GI50 [2]: 216 nM
- GI50 [3]: 86 nM

Compound: CNC(=O)c1ccc(-c2n[nH]c3cc(NC(=O)CC(=O)Nc4ccc(Cl)c(C(F)(F)F)c4)ccc23)cc1
- GI50 at 72 h [1]: > 10000 nM
- GI50 [2]: 338 nM
- GI50 [3]: 57 nM
- RatioGI50 [4]: 6

Compound: CN1CCN(c2cccc(NC(=O)CC(=O)Nc3ccc4c(/C=C/c5ccccn5)n[nH]c4c3)c2)CC1
- GI50 at 72 h [1]: > 10000 nM
- GI50 [2]: > 10000 nM
- GI50 [3]: 6170 nM

Compound: Cc1cccc(NC(=O)CC(=O)Nc2ccc3c(/C=C/c4ccccn4)n[nH]c3c2)c1
- GI50 at 72 h [1]: > 10000 nM
- GI50 [2]: 1430 nM
- GI50 [3]: 170 nM

Compound: COc1cccc(NC(=O)CC(=O)Nc2ccc3c(/C=C/c4ccccn4)n[nH]c3c2)c1
- GI50 at 72 h [1]: > 10000 nM
- GI50 [2]: 2740 nM
- GI50 [3]: 234 nM

Compound: O=C(CC(=O)Nc1ccc2c(/C=C/c3ccccn3)n[nH]c2c1)Nc1ccccc1
- GI50 at 72 h [1]: 6720 nM
- GI50 [2]: 2220 nM
- GI50 [3]: 117 nM
- RatioGI50 [4]: 19

Compound: Cc1ccc(-c2n[nH]c3cc(NC(=O)CC(=O)Nc4ccc(Cl)c(C(F)(F)F)c4)ccc23)cn1
- GI50 at 72 h [1]: 4910 nM
- GI50 [2]: 183 nM
- GI50 [3]: 59 nM

Compound: O=C(CC(=O)Nc1ccc2cn[nH]c2c1)Nc1ccc(Cl)c(C(F)(F)F)c1
- GI50 at 72 h [1]: > 10000 nM
- GI50 [2]: > 10000 nM
- GI50 [3]: 2670 nM

Compound: CN(C)c1cccc(NC(=O)CC(=O)Nc2ccc3c(/C=C/c4ccccn4)n[nH]c3c2)c1
- GI50 at 72 h [1]: > 10000 nM
- GI50 [2]: 3870 nM
- GI50 [3]: 594 nM

Compound: NC(=O)c1cccc(-c2n[nH]c3cc(NC(=O)CC(=O)Nc4ccc(Cl)c(C(F)(F)F)c4)ccc23)c1
- GI50 at 72 h [1]: > 10000 nM
- GI50 [2]: 1550 nM
- GI50 [3]: 339 nM

Compound: O=C(CC(=O)Nc1c(F)c(F)c(F)c(F)c1F)Nc1ccc2c(/C=C/c3ccccn3)n[nH]c2c1
- GI50 at 72 h [1]: 3680 nM
- GI50 [2]: 2950 nM
- GI50 [3]: 1300 nM

Compound: O=C(CC(=O)Nc1ccc2c(-c3cccc(F)c3)n[nH]c2c1)Nc1ccc(Cl)c(C(F)(F)F)c1
- GI50 at 72 h [1]: > 10000 nM
- GI50 [2]: 1120 nM
- GI50 [3]: 179 nM

Compound: O=C(CC(=O)Nc1ccc2c(/C=C/c3ccccn3)n[nH]c2c1)Nc1cccc(Br)c1
- GI50 at 72 h [1]: 6090 nM
- GI50 [2]: 943 nM
- GI50 [3]: 113 nM

Compound: CNC(=O)c1cncc(-c2n[nH]c3cc(NC(=O)CC(=O)Nc4ccc(Cl)c(C(F)(F)F)c4)ccc23)c1
- GI50 at 72 h [1]: > 10000 nM
- GI50 [2]: > 10000 nM
- GI50 [3]: 4840 nM

Compound: CN1CCN(c2ccc(-c3n[nH]c4cc(NC(=O)CC(=O)Nc5ccc(Cl)c(C(F)(F)F)c5)ccc34)cc2)CC1
- GI50 at 72 h [1]: 1350 nM
- GI50 [2]: 25 nM
- GI50 [3]: 12 nM

Compound: O=C(Nc1ccc(Cl)c(C(F)(F)F)c1)C1(C(=O)Nc2ccc3c(/C=C/c4ccccn4)n[nH]c3c2)CC1
- GI50 at 72 h [1]: > 10000 nM
- GI50 [2]: 1000 nM
- GI50 [3]: 230 nM

Compound: O=C(CC(=O)Nc1ccc2c(/C=C/c3ccccn3)n[nH]c2c1)Nc1cc(F)cc(F)c1
- GI50 at 72 h [1]: 4240 nM
- GI50 [2]: 1870 nM
- GI50 [3]: 399 nM

Compound: Cc1n[nH]c2cc(NC(=O)CC(=O)Nc3ccc(Cl)c(C(F)(F)F)c3)ccc12
- GI50 at 72 h [1]: > 10000 nM
- GI50 [2]: > 10000 nM
- GI50 [3]: 1880 nM

Compound: O=C(Nc1ccc2c(/C=C/c3ccccn3)n[nH]c2c1)c1ccc(Cl)c(C(F)(F)F)c1
- GI50 at 72 h [1]: 1710 nM
- GI50 [2]: 2970 nM
- GI50 [3]: 1710 nM
